From ChEMBL document CHEMBL6134769, “Discovery of N-substituted-2-oxoindolin benzoylhydrazines as c-MET/SMO modulators in EGFRi-resistant non-small cell lung cancer” (RSC Med Chem, 2025)
Calls of active or inactive are those of the source. No cut-off for these calls is given here.

Legend:
[1] = biological target: Receptor-type tyrosine-protein kinase FLT3 (Homo sapiens) (UniProt P36888); assay: Inhibition of human N-terminal GST-fused FLT3 cytoplasmic domain (564 to 993 (end)residues) expressed in baculovirus expression system at 20 uM measured after 1 hr in presence of peptide substrate and ATP by off-chip mobility shift assay relative to control
Outline: (§1)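 Off-chip mobility shift assay. Product and substrate peptides were separated; activity was taken as P/(P+S). Complete reaction was set as 0% inhibition and enzyme-free background as 100%. Run in triplicate, mean ± SD.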

[2] = biological target: Tyrosine-protein kinase Lck (Homo sapiens) (UniProt P06239); assay: Inhibition of human full-length N-terminal GST-fused LCK (1 to 509 (end)residues) expressed in baculovirus expression system at 20 uM measured after 1 hr in presence of peptide substrate and ATP by off-chip mobility shift assay relative to control; outline: as §1
[3] = biological target: Platelet-derived growth factor receptor alpha (Homo sapiens) (UniProt P16234); assay: Inhibition of human N-terminal GST-fused PDGFRalpha cytoplasmic domain (550 to 1089 (end)residues) expressed in baculovirus expression system at 20 uM measured after 1 hr in presence of peptide substrate and ATP by off-chip mobility shift assay relative to control; outline: as §1
[4] = biological target: Protein-tyrosine kinase 2-beta (Homo sapiens) (UniProt Q14289); assay: Inhibition of human full-length N-terminal GST-fused PYK2 (1 to 967 (end)residues) expressed in baculovirus expression system at 20 uM measured after 1 hr in presence of peptide substrate and ATP by off-chip mobility shift assay relative to control; outline: as §1
[5] = Inhibition of human full-length N-terminal GST-fused SRC (1 to 536 (end)residues) expressed in baculovirus expression system at 20 uM measured after 1 hr in presence of peptide substrate and ATP by off-chip mobility shift assay relative to control; outline: as §1
[6] = biological target: T1, Tyrosine-protein kinase receptor TYRO3 (Homo sapiens) (UniProt Q06418); assay: Inhibition of human N-terminal GST-fused TYRO3 cytoplasmic domain (453 to 890 (end)residues) expressed in baculovirus expression system at 20 uM measured after 1 hr in presence of peptide substrate and ATP by off-chip mobility shift assay relative to control; outline: as §1
T1 sequence (whole entry): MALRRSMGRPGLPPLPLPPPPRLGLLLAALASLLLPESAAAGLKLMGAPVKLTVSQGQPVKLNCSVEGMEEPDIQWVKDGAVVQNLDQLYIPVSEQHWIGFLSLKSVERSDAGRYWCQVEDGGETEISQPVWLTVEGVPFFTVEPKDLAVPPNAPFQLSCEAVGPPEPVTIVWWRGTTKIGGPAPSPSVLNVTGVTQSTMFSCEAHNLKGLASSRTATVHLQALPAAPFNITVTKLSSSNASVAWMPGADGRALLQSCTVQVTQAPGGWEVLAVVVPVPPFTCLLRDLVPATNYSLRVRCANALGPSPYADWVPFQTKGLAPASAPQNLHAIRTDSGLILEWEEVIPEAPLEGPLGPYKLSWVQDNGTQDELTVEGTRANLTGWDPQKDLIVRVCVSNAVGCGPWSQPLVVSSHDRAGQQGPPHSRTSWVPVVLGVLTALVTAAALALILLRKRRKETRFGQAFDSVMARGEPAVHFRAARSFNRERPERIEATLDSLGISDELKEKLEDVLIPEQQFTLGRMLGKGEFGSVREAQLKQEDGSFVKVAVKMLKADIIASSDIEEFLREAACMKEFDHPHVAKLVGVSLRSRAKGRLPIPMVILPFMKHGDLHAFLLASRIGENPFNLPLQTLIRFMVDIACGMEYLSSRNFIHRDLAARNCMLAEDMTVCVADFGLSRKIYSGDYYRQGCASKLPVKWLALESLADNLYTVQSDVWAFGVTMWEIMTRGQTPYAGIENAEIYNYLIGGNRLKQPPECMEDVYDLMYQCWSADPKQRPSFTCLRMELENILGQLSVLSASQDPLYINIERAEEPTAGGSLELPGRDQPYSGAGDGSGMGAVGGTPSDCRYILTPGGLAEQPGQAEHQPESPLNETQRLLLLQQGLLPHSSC

[7] = biological target: T2, Protein smoothened (Homo sapiens, UniProt Q99835); assay: Displacement of [3H]-cyclopamine from SMO receptor (unknown origin) expressed in HEK293T cell membranes measured after 4 hrs by liquid scintillation spectrometry.; set-up: species or system Cell membrane
Outline: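 Incubation of 15 μg HEK293T-WT SMO membranes (Kd 20 nM, Bmax 6.2 pmol/mg) with 25 nM [3H]-cyclopamine and varied compound, 4 h at RT, in 50 mM HEPES, 5 mM MgCl2, 0.02% BSA. Nonspecific binding was taken with 25 μM compound plus vismodegib. Bound ligand was separated on PEI-soaked GF/C filters, washed with ice-cold PBS/0.01% Triton X-100, and counted by scintillation; IC50 converted to Ki by Cheng–Prusoff.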

[8] = biological target: T2, Protein smoothened; assay: Inhibition of SMO in human HCC827 Gefitinib-resistant (GR) cells assessed as reduction in GLI1 expression at antiproliferative IC50 measured after 72 hrs by Western blot analysis; format: functional, cell-based; conditions: HCC827 Gefitinib-resistant (GR) cell

Chain of Tyrosine-protein kinase Lck (Homo sapiens) (P06239 2-509 limits assumed): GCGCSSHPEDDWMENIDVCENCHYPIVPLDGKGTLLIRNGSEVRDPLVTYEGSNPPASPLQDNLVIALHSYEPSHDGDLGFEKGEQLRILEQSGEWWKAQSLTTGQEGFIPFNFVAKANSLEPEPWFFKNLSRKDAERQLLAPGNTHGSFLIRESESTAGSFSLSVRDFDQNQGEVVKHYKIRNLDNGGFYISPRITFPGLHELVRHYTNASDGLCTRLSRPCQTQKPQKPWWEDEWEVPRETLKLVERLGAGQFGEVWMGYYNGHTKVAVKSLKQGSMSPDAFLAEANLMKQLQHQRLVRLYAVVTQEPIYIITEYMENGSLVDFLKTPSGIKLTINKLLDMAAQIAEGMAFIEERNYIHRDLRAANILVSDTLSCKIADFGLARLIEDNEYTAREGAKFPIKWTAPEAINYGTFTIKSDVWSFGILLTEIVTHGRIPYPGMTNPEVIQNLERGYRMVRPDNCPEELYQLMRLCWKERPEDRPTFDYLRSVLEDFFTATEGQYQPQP
Chain of Protein-tyrosine kinase 2-beta (Homo sapiens) (Q14289 whole entry, looked up, the tested form may be a part): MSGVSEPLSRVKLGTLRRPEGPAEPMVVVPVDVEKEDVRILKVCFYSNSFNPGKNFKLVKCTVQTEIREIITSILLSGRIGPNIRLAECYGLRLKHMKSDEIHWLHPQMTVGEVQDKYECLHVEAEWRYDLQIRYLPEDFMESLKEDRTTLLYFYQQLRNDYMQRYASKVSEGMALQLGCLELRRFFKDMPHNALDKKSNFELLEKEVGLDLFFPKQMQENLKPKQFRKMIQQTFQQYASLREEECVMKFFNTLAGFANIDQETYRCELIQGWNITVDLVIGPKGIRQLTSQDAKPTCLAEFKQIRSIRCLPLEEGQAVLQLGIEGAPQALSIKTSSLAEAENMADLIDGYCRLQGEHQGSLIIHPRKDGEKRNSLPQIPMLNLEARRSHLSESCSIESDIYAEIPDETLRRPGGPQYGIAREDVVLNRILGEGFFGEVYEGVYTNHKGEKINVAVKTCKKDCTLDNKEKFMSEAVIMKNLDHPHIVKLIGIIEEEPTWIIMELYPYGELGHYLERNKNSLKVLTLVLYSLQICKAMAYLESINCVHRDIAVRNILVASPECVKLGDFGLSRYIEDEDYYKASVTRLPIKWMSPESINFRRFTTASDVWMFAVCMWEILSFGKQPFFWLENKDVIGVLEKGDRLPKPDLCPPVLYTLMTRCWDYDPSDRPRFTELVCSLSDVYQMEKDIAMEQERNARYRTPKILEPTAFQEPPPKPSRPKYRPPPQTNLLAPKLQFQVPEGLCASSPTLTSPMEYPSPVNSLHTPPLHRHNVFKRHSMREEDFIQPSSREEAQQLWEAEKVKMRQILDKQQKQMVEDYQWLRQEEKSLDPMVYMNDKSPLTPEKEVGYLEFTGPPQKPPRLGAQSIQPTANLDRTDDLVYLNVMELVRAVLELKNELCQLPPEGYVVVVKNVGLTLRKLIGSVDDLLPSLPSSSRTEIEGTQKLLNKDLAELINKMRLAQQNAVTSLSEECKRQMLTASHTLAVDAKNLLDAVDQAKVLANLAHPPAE
Chain of Platelet-derived growth factor receptor alpha (Homo sapiens) (P16234 whole entry, the tested form may be a part): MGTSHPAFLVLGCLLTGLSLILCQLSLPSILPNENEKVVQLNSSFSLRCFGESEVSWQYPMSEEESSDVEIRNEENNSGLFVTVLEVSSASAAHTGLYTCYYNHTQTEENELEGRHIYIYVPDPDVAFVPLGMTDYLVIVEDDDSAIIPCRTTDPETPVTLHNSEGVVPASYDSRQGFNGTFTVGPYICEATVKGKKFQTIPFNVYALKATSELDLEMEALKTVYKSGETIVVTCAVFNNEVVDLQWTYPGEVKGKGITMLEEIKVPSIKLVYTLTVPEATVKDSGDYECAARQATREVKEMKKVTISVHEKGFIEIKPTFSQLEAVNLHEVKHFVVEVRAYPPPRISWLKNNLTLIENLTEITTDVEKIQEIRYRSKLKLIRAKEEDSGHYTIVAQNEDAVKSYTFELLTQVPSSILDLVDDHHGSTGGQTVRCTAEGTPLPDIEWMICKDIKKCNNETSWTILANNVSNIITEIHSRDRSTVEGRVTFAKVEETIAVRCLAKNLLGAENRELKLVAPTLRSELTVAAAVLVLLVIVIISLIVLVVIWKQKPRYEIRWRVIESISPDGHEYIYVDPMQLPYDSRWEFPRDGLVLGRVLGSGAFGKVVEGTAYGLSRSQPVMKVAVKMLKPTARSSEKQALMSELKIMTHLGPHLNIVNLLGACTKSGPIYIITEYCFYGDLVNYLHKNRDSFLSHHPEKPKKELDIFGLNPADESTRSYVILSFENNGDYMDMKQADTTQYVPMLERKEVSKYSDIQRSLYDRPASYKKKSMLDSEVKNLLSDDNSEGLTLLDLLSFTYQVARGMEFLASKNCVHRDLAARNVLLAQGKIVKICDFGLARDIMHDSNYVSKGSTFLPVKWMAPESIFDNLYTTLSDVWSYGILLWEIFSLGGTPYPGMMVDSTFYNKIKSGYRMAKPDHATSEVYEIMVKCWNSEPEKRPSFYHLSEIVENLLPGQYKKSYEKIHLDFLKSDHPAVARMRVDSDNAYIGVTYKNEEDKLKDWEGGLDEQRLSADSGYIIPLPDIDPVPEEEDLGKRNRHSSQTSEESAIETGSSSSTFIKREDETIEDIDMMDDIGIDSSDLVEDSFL
Chain of Receptor-type tyrosine-protein kinase FLT3 (Homo sapiens) (P36888 whole entry, the tested form may be a part): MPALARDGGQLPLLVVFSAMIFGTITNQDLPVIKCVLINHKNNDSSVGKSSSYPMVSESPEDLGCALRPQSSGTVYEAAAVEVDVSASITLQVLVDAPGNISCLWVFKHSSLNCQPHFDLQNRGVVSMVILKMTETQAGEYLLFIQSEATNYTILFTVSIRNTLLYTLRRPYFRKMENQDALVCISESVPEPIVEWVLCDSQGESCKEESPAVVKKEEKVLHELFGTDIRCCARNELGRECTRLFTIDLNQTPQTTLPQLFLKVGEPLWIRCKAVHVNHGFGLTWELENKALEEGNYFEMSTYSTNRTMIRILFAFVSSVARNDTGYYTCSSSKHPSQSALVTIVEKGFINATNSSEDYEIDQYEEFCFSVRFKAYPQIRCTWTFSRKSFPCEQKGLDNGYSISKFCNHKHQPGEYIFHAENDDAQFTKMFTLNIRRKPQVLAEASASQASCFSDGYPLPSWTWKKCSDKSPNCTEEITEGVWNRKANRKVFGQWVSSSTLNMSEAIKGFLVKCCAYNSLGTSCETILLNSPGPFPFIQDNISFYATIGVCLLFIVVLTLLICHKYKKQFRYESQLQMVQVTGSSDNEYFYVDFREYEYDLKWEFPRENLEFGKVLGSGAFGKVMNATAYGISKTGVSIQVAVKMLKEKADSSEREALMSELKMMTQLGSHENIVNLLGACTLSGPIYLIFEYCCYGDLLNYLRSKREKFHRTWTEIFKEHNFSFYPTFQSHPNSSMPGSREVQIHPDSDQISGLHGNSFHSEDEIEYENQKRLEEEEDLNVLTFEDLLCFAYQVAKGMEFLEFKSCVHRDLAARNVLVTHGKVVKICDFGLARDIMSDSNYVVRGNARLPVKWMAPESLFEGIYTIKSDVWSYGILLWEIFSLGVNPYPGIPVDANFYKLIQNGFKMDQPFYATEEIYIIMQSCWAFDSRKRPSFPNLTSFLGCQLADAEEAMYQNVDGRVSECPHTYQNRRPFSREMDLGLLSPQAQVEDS
T2 sequence (Q99835 whole entry): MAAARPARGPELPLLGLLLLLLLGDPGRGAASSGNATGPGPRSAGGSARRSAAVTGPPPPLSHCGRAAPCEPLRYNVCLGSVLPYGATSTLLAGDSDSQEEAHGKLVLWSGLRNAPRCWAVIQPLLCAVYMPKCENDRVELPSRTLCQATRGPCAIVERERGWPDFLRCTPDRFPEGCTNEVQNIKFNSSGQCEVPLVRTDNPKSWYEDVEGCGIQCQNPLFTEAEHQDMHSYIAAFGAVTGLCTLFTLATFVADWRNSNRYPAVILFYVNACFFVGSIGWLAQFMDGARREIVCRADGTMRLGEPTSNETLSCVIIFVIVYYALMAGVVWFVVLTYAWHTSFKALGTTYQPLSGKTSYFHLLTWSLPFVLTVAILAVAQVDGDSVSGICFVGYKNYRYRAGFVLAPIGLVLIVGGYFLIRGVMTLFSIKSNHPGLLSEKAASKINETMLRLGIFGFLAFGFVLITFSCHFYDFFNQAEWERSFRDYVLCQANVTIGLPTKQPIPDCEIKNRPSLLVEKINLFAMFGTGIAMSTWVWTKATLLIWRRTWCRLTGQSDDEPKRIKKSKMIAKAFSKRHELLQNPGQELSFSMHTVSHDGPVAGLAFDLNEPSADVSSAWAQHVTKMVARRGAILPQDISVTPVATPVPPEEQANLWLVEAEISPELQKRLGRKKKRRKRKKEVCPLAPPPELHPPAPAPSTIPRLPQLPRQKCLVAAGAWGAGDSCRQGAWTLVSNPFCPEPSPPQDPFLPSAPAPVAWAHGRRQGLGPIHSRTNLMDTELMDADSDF

Structure (SMILES)	inhibition [1]	inhibition [2]	inhibition [3]	inhibition [4]	inhibition [5]	inhibition [6]	Ki [7]	GLI1 expression reduction (qualitative) [8]
Cc1ccc(NC(=O)CN2C(=O)/C(=N\NC(=O)c3cc(Br)ccc3O)c3ccccc32)cc1	89.7%	84.8%	76.2%	49.9%	49.3%	48.5%	185 nM	Active
Cc1ccc(NC(=O)CN2C(=O)/C(=N\NC(=O)c3cc(Br)ccc3O)c3ccc(Cl)cc32)cc1	71.9%	71.5%	56.5%	49.7%	64.3%	51.3%	28 nM	Active
O=C(CN1C(=O)/C(=N\NC(=O)c2cc(Br)ccc2O)c2c(Br)cccc21)Nc1ccc([N+](=O)[O-])cc1	55.8%	66.8%	63.3%	45.1%	50.7%	46.4%	9 nM	Active
Cc1ccc(NC(=O)CN2C(=O)/C(=N\NC(=O)c3cc(Br)ccc3O)c3ccc(Br)cc32)cc1	72.6%	69.3%	56.7%	48.5%	56.5%	39.3%	11 nM	Active
